Published values pooled from the literature.
Lines come from different studies, so protocols differ.
Method: competition with immobilised ligand
RPS6KA4 C-terminal kinase domain: Ribosomal protein S6 kinase alpha-4, C-terminal kinase domain (RPS6KA4, Homo sapiens, UniProt O75676)
RPS6KA4 N-terminal kinase domain: Ribosomal protein S6 kinase alpha-4, N-terminal kinase domain (RPS6KA4, Homo sapiens, UniProt O75676)

| Structure (SMILES) | target | read-out | concentration | remaining binding [%] |
| --- | --- | --- | --- | --- |
| C[C@@H](c1ccc(-n2cnc3c(N)ncnc32)cc1)N1CCc2nn(C)c(Cc3ccccc3)c2C1=O | RPS6KA4 C-terminal kinase domain | binding | 0.1 µM | 84 |
| Cc1c(NC(=O)c2cc(C(N)=O)nc3cc(F)ccc23)c(C(F)(F)F)nn1Cc1ccc(C#N)cc1 | RPS6KA4 C-terminal kinase domain | cell-free assay | 1 µM | 85 |
| O=C(NCCCN1CCOCC1)c1ccc(Nc2nccc(-c3cc4ccccc4s3)n2)cc1 | RPS6KA4 N-terminal kinase domain | binding | 1 µM | 100 |
| c1cncc(-c2cccc(Nc3nccc(NC4CCCCC4)n3)c2)c1 | RPS6KA4 N-terminal kinase domain | binding | 10 µM | 78 |
| CN(C)c1ncc(F)c(-c2cnn3ncccc23)n1 | RPS6KA4 N-terminal kinase domain | binding | 1 µM | 89 |
| O=S(=O)(NC1CCC(c2cc(F)ccc2F)(S(=O)(=O)c2ccc(Cl)cc2)CC1)C(F)(F)F (stereo not drawn) | RPS6KA4 N-terminal kinase domain | cell-free assay | 1 µM | 100 |
| O=C(NCC1CCOCC1)c1n[nH]cc1NC(=O)c1c(F)cccc1F | RPS6KA4 N-terminal kinase domain | binding | 1 µM | 95 |
| C[C@@H]1CCN(c2nccc(-c3cnn4ncccc34)n2)C1 | RPS6KA4 C-terminal kinase domain | binding | 1 µM | 58 |
| O=C(Nc1c[nH]nc1C(=O)NC1CCNCC1)c1cc(F)cc(F)c1 | RPS6KA4 N-terminal kinase domain | binding | 1 µM | 100 |
| COc1cnc(Nc2cccc(S(N)(=O)=O)c2)nc1N1CCN(c2ccccc2)CC1 | RPS6KA4 N-terminal kinase domain | binding | 1 µM | 94 |
| CN(C)c1nccc(-c2cnc3ncccn23)n1 | RPS6KA4 C-terminal kinase domain | binding | 1 µM | 62 |
| O=C(Nc1cccnn1)N1CC(C/C=C/c2cncc(Oc3ccc(C(F)(F)F)cn3)n2)C1 | RPS6KA4 N-terminal kinase domain | cell-free assay | 1 µM | 100 |
| FC(F)(F)Oc1cccc(-c2cnc3ccc(-c4ccncc4)nn23)c1 | RPS6KA4 N-terminal kinase domain | binding | 5 µM | 97 |
| O=C(NCCCN1CCOCC1)c1ccc(Nc2ncc(Cl)c(-c3ccc(Cl)s3)n2)cc1 | RPS6KA4 C-terminal kinase domain | binding | 1 µM | 26 |
| Nc1ncc2c(n1)-c1c([nH]c3ccc(C#CC4CC4)cc13)CCCC2 | RPS6KA4 N-terminal kinase domain | binding | 1 µM | 88 |
| Cc1noc([C@H]2C[C@@H](c3ccc(C(F)(F)F)cc3)CN(C(=O)N3CCS(=O)(=O)C3)C2)n1 | RPS6KA4 N-terminal kinase domain | cell-free assay | 1 µM | 100 |
| CCN1CCN(Cc2ccc(C(=O)Nc3ccc(C)c(Oc4ccc5c(c4)CC(=O)N5)c3)cc2C(F)(F)F)CC1 | RPS6KA4 N-terminal kinase domain | binding | 1 µM | 100 |

| Structure (SMILES) | target | read-out | concentration | remaining binding [%] |
| --- | --- | --- | --- | --- |
| COc1ncc2cc3ccccc3nc2c1C#N | RPS6KA4 N-terminal kinase domain | cell-free assay | 5 µM | 94 |
| Cc1cnn2ncc(-c3ccnc(N(C)C)n3)c2c1 | RPS6KA4 C-terminal kinase domain | binding | 1 µM | 62 |
| COc1ccc2c(c1)O[C@@H](c1ccc(OC)c(OC)c1)C[C@H]2NC(=O)C1(c2ccc3c(c2)OC(F)(F)O3)CC1 | RPS6KA4 C-terminal kinase domain | cell-free assay | 1 µM | 81 |
| c1cnn2ncc(-c3ccnc(N4CCC45COC5)n3)c2c1 | RPS6KA4 N-terminal kinase domain | binding | 1 µM | 91 |
| O=C(NCc1ncc(C(F)(F)F)cc1Cl)c1ccc2c(c1)C1(CCS(=O)(=O)CC1)[C@@H](C1CC1)N2S(=O)(=O)c1ccc(F)cc1 | RPS6KA4 C-terminal kinase domain | cell-free assay | 1 µM | 84 |
| CN(CCCC(F)(F)F)c1nccc(-c2cnn3ncccc23)n1 | RPS6KA4 N-terminal kinase domain | binding | 1 µM | 100 |
| Cc1cnc(Nc2ccc(C(=O)N3CCC(N4CCCC4)CC3)cc2)nc1-c1cc2ccccc2s1 | RPS6KA4 C-terminal kinase domain | binding | 1 µM | 3.8 |
| COc1cnc(Nc2cccc(S(N)(=O)=O)c2)nc1N1CCN(c2ccccc2)C(=O)C1 | RPS6KA4 C-terminal kinase domain | binding | 1 µM | 100 |
| O=C(c1ccc(Nc2ncc(Cl)c(-c3cc4ccccc4s3)n2)cc1)N1CCC(N2CCCC2)CC1 | RPS6KA4 C-terminal kinase domain | binding | 1 µM | 13 |
| CNC(=O)[C@@H]1CC[C@@H](n2c(-c3ccc4cnccc4c3)nc3ccc(C(=O)NCc4cccc(C(N)=O)c4)cc32)C1 | RPS6KA4 C-terminal kinase domain | binding | 1 µM | 99 |
| Cc1c(C(=O)O)cc(-c2ccc(C3CCNCC3)cc2)c2ccc(-c3ccc(C(F)(F)F)cc3)cc12 | RPS6KA4 N-terminal kinase domain | binding | 1 µM | 88 |
| O=C(c1ccc(Nc2ncc(Cl)c(-c3ccc(Cl)s3)n2)cc1)N1CCC(N2CCCC2)CC1 | RPS6KA4 C-terminal kinase domain | binding | 1 µM | 18 |
| C=CC(=O)N1CCC(C(=O)NCC(=O)N2CCN(c3nc(-c4cnc(N)nc4C(F)F)nc(N4CCOCC4)n3)CC2)CC1 | RPS6KA4 C-terminal kinase domain | binding | 1 µM | 100 |
| O=C(c1ccc(Nc2nccc(-c3cc4ccccc4s3)n2)cc1)N1CCC(N2CCCC2)CC1 | RPS6KA4 C-terminal kinase domain | binding | 1 µM | 14 |
| F[C@@H]1CCN(c2nccc(-c3cnn4ncccc34)n2)C1 | RPS6KA4 C-terminal kinase domain | binding | 1 µM | 92 |
| O=C(N1CCS(=O)(=O)CC1)N1C[C@H](c2ccc(OC(F)(F)F)cc2)C[C@H](c2nc(C3CC3)no2)C1 | RPS6KA4 N-terminal kinase domain | cell-free assay | 1 µM | 100 |
